≈ marks a conversion by molar mass, not a printed value.
Experiments:
Format in all cases: functional
[1] = tested on: BXPC-3; test: Growth inhibition of human BxPC3 cells after 48 hrs by SRB assay; settings: BXPC-3, 48 h
In short: (§1)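 Cells in RPMI1640 with 5% fetal bovine serum were seeded in 96-well plates and incubated 24 h before serial dilutions of compound were added. After 48 h, plates were TCA-fixed, stained with sulforhodamine B and read on a microplate reader. Five serial dilutions were tested, with optical density in duplicate per end point. GI50 was calculated from optical density as the concentration halving net protein increase.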

[2] = tested on: MCF7; test: Growth inhibition of human MCF7 cells after 48 hrs by SRB assay; settings: MCF7, 48 h; in short: as §1
[3] = tested on: SF-268; test: Growth inhibition of human SF268 cells after 48 hrs by SRB assay; settings: SF-268, 48 h; in short: as §1
[4] = tested on: NCI-H460; test: Growth inhibition of human NCI-H460 cells after 48 hrs by SRB assay; settings: NCI-H460, 48 h; in short: as §1
[5] = tested on: KM-20L2; test: Growth inhibition of human KM20L2 cells after 48 hrs by SRB assay; settings: KM-20L2, 48 h; in short: as §1
[6] = tested on: DU-145; test: Growth inhibition of human DU145 cells after 48 hrs by SRB assay; settings: DU-145, 48 h; in short: as §1

Row | SMILES | GI50 [1] [µg/mL] | GI50 [2] [µg/mL] | GI50 [3] [µg/mL] | GI50 [4] [µg/mL] | GI50 [5] [µg/mL] | GI50 [6] [µg/mL]
1 | C=C(C)[C@@H]1CC[C@]2(CO)CC[C@]3(C)[C@H](CC[C@@H]4[C@@]5(C)CC[C@H](NC(=O)[C@H](C)[C@@H](OC)[C@@H]6CCCN6C(=O)C[C@@H](OC)[C@H]([C@@H](C)CC)N(C)C(=O)[C@@H](NC(=O)[C@H](C(C)C)N(C)C)C(C)C)C(C)(C)[C@@H]5CC[C@]43C)[C@@H]12 | 2 (≈ 1.96 µM) | 0.7 (≈ 0.685 µM) | 0.4 (≈ 0.391 µM) | 2.1 (≈ 2.05 µM) | 0.85 (≈ 0.831 µM) | 0.4 (≈ 0.391 µM)
2 | C=C(C)[C@@H]1CC[C@]2(/C=N/O)CC[C@]3(C)[C@H](CC[C@@H]4[C@@]5(C)CC[C@H](OC(C)=O)C(C)(C)[C@@H]5CC[C@]43C)[C@@H]12 | 15.5 (≈ 31.1 µM) | 4.5 (≈ 9.04 µM) | 13.2 (≈ 26.5 µM) | 4.1 (≈ 8.24 µM) | 5.1 (≈ 10.2 µM) | > 10
3 | C=C(CNC(=O)[C@H](C)[C@@H](OC)[C@@H]1CCCN1C(=O)OC(C)(C)C)[C@@H]1CC[C@]2(COC(C)=O)CC[C@]3(C)[C@H](CC[C@@H]4[C@@]5(C)CC[C@H](OC(C)=O)C(C)(C)[C@@H]5CC[C@]43C)[C@@H]12 | > 10 | > 10 | 5.9 (≈ 7.27 µM) | > 10 | 7 (≈ 8.63 µM) | > 10
4 | C=C(C)[C@@H]1CC[C@]2(COC(C)=O)CC[C@]3(C)[C@H](CC[C@@H]4[C@@]5(C)CC[C@H](N)C(C)(C)[C@@H]5CC[C@]43C)[C@@H]12 | 1.1 (≈ 2.27 µM) | 0.2 (≈ 0.413 µM) | 0.21 (≈ 0.434 µM) | 0.21 (≈ 0.434 µM) | 0.35 (≈ 0.723 µM) | 0.13 (≈ 0.269 µM)
5 | CC[C@H](C)[C@@H]([C@@H](CC(=O)N1CCC[C@H]1[C@H](OC)[C@@H](C)C(=O)NCCN1C(=O)[C@]23CCC(C)(C)C1[C@@H]2[C@H]1CC[C@@H]2[C@@]4(C)CC[C@H](OC(C)=O)C(C)(C)[C@@H]4CC[C@@]2(C)[C@]1(C)CC3)OC)N(C)C(=O)[C@@H](NC(=O)[C@H](C(C)C)N(C)C)C(C)C | 3.8 (≈ 3.39 µM) | 3.6 (≈ 3.21 µM) | 1.3 (≈ 1.16 µM) | 5.1 (≈ 4.55 µM) | 3.1 (≈ 2.76 µM) | 0.39 (≈ 0.348 µM)
6 | C=C(CN)[C@@H]1CC[C@]2(CO)CC[C@]3(C)[C@H](CC[C@@H]4[C@@]5(C)CC[C@H](O)C(C)(C)[C@@H]5CC[C@]43C)[C@@H]12 | 3 (≈ 6.55 µM) | 3.1 (≈ 6.77 µM) | 4.2 (≈ 9.18 µM) | 4 (≈ 8.74 µM) | 2.9 (≈ 6.34 µM) | 2.1 (≈ 4.59 µM)
7 | C=C(CN=[N+]=[N-])[C@@H]1CC[C@]2(COC(C)=O)CC[C@]3(C)[C@H](CC[C@@H]4[C@@]5(C)CC[C@H](OC(C)=O)C(C)(C)[C@@H]5CC[C@]43C)[C@@H]12 | > 10 | > 10 | > 10 | > 10 | > 10 | > 10
8 | C=C(C)[C@@H]1CC[C@]2(C=O)CC[C@]3(C)[C@H](CC[C@@H]4[C@@]5(C)CC[C@H](OC(C)=O)C(C)(C)[C@@H]5CC[C@]43C)[C@@H]12 | > 10 | > 10 | > 10 | > 10 | > 10 | > 10
9 | C=C(C)[C@@H]1CC[C@]2(COC(C)=O)CC[C@]3(C)[C@H](CC[C@@H]4[C@@]5(C)CC[C@H](NC(=O)[C@H](C)[C@@H](OC)[C@@H]6CCCN6C(=O)OC(C)(C)C)C(C)(C)[C@@H]5CC[C@]43C)[C@@H]12 | > 10 | > 10 | > 10 | > 10 | > 10 | > 10
10 | C=C(CBr)[C@@H]1CC[C@]2(COC(C)=O)CC[C@]3(C)[C@H](CC[C@@H]4[C@@]5(C)CC[C@H](OC(C)=O)C(C)(C)[C@@H]5CC[C@]43C)[C@@H]12 | > 10 | > 10 | > 10 | > 10 | > 10 | > 10
11 | C=C(C)[C@@H]1CC[C@]2(CNC(=O)[C@H](C)[C@@H](OC)[C@@H]3CCCN3C(=O)OC(C)(C)C)CC[C@]3(C)[C@H](CC[C@@H]4[C@@]5(C)CC[C@H](OC(C)=O)C(C)(C)[C@@H]5CC[C@]43C)[C@@H]12 | > 10 | > 10 | > 10 | > 10 | > 10 | > 10
